High-throughput results (PubChem)
An excerpt weighted towards active compounds, which were near 3.1% of everything screened.
TbHK1 inh: Trypanosoma brucei hexokinase 1 inhibitors, primary screen, biochemical, G6PDH-coupled NADH absorbance, MLSCN library. 220,000 tested, 0.11% active. AID 1430, 2008. recombinant TbHK1, G6PDH-coupled NADH A340. hexokinase 1 [Trypanosoma brucei]. inhibition, % at 10 µM;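 active means inhibition of 50% or more in the single-dose primary screen; inactive means inhibition below 50%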
HKDC1 inh: HKDC1 hexokinase inhibitors, primary screen, biochemical, fluorescence, uHTS. Q2TB90. recombinant HKDC1, G6PDH/diaphorase resazurin coupled fluorescence. inhibition, % at 20 µM. 340,000 tested, 0.16% active. AID 493160, 2011;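 active means inhibition above about 35% when tested at 20 µM, limit read from the data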
Target sequence (Q2TB90 whole entry, looked up): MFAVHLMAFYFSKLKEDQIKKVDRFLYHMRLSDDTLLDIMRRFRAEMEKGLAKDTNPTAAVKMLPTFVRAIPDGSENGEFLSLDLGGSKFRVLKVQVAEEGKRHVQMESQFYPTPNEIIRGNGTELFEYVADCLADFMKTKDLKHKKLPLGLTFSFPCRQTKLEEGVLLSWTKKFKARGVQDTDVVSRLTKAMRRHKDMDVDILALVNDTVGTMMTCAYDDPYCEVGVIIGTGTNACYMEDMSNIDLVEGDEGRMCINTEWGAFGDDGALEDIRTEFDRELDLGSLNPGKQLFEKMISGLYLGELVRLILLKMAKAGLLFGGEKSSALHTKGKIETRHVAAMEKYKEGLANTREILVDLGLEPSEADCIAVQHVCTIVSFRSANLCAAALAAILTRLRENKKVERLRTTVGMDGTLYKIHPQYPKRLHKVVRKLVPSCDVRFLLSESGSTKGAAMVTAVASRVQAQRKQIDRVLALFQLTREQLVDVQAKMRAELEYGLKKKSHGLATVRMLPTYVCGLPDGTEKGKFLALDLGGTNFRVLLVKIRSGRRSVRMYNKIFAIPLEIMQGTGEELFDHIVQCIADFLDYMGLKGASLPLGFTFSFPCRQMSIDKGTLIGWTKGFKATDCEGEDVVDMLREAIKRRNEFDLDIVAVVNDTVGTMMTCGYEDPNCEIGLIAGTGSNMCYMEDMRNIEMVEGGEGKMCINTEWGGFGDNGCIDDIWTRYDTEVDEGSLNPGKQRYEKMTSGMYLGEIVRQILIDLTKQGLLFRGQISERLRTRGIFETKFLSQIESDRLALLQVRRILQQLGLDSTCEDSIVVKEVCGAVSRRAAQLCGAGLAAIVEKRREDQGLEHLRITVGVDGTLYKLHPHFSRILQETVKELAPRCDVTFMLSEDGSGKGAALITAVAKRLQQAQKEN
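Assay system: recombinant HKDC1 hexokinase; detection: coupled resazurin fluorescence, excitation 525 nm, emission 613 nm; benchmarks: DMSO-plus-enzyme-mix negative control, buffer-substituted positive control; compound dosing: single 20 µM dose; schedule: 90 min at room temperature in dark; also added: glucose plus 1 mM ATP as hexokinase substrates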
HSF-1 act: HSF-1 activators, primary screen, NIH3T3-HGL cells, MG132 stress, luminescence, single point; NIH3T3-HGL HSF-1 luciferase reporter, 8 h; 100% = twice DMSO control signal; activation, % at 9 µM; 300,000 tested, 1.7% active; AID 504408, 2011;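 active means mean replicate activation of at least 50% with a set share of replicates each reaching 50%; inconclusive means only one of those two conditions met; inactive means mean below 50% and too few replicates reaching it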
HSF1 inh: HSF1 inhibitors in luciferase reporter cells, primary screen, cell-based, NIH3T3, luminescence; activity change, negative = inhibition, % at 7.5 µM (by protocol); 300,000 tested, 0.77% active; NIH3T3-HGL HSE-luciferase, MG132-induced, luminescence 8 h; stronger effect = lower value;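 active means more than half of replicate wells show activity change below -50%, luminescence cut by over half; inconclusive means some wells, but at most half, below -50%; inactive means no replicate well below -50%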;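 further: luciferase reports HSF-1 transcriptional activity via heat shock element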
HSP90 refold inh: HSP90 inhibitors, primary screen, cell lysate, luminescence | inhibition, % at 5.6 µM | Heat shock protein HSP 90 (rabbit reticulocyte lysate; luciferase refolding) | Rabbit reticulocyte lysate, luciferase refolding luminescence, 3 h | AID 1789, 2009 | 290,000 tested, 0.91% active;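 active means inhibition above the screen-wide mean plus 3 SD, computed separately per campaign, cut at about 16% in these data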;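 further: inhibitors lower the luminescence because luciferase stays unfolded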
Hsp70 act: Hsp70 transcriptional activators, primary screen, cell-based, HeLa, Hsp70 promoter luciferase, luminescence, 10 µM. activation, % at 10 µM. 200,000 tested, 0.04% active. HeLa Hsp70 promoter luciferase reporter; scaled: vehicle 0, proteasome-inhibitor control 100%;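 active means activation above the mean across all tested compounds plus 3 SD, cutoff set per campaign, cut at about 5.5% in these data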
Hits are given with their value; – = inactive; ? = inconclusive; · = no result given.

SMILES	TbHK1 inh	HKDC1 inh	HSF-1 act	HSF1 inh	HSP90 refold inh	Hsp70 act
CCC(=O)Nc1cc(NC(=O)CSc2ncc(-c3ccc(F)cc3)n2Cc2ccco2)ccc1C	–	–	76.8	–	–	–
O=C(CSC1=NNC(c2ccccn2)S1)Nc1ccccc1 (centres undefined)	–	–	–	-62	–	·
Cc1ccc(NC(=O)c2cnc(N3CCN(c4ccccn4)CC3)c3ccccc23)c(Br)c1	–	–	–	-63.1	–	–
Nc1cc(=O)[nH]c(SCC(=O)Nc2ccc(Oc3ccccc3)cc2)n1	·	–	–	–	–	·
Cc1cc(=O)oc2c(C(=O)/C=C\c3cccs3)c(O)ccc12	–	–	61	–	–	–
C=CCn1c(O)c(N=NC(=O)OC(C)(C)C)c2ccccc21	–	–	–	–	–	–
CCN(CC)S(=O)(=O)c1ccc(N2CC(C(=O)NC3(C)CCS(=O)(=O)C3)CC2=O)cc1 (centres undefined)	·	–	·	·	·	·
Brc1ccc(-c2noc(-c3ccccn3)n2)o1	·	–	–	–	–	·
CN(C(=O)Nc1ccccc1)C1CCS(=O)(=O)C1 (centres undefined)	–	–	·	·	–	–
COc1cccc(Nc2ccc(C(=O)O)cc2N)c1	·	–	–	-66	–	·
O=[N+]([O-])c1ccc(Sc2cccc3cccnc23)c2cccnc12	–	–	110	–	–	–
Cc1cccc(C(=O)NCC(=O)NC2CCC(C)CC2)c1 (centres undefined)	·	–	–	–	·	·
O=C(NN=Cc1ccccc1)C(Oc1ccccc1)c1ccccc1 (centres undefined)	·	–	·	·	·	·
CC(C)(C)c1ccc(OCCCCCCN2CCNCC2)cc1	·	–	–	–	·	·
Cc1ccc(C(=O)N2CCCC(Nc3ccc(F)cc3)C2)cc1C (centres undefined)	·	–	–	-71	–	·
Cc1cccc(NC(=S)N2CCN(C(=O)c3ccco3)CC2)c1C	·	–	61	–	–	·
Cc1cc(C)nc(/N=C(\N)Nc2ccc(C(C)C)cc2)n1	–	–	–	–	–	·
O=C(Nc1ccc(Cl)c(Cl)c1)Nc1ccc([N+](=O)[O-])cn1	–	–	–	–	–	·
CC(C)c1ccc(N(C(=O)c2csnn2)C(C(=O)NC2CCCC2)c2ccncc2)cc1 (centres undefined)	·	–	53	–	–	·
CCSc1nnc(NC(=O)CCNC(=O)c2ccccc2Cl)s1	·	–	·	·	·	·
Cc1cc(C)nc(NC(=O)COc2cc(Cl)cc(Cl)c2)n1	–	–	–	-71.0	–	–
S=C(NC1CCCCC1)NC1CC2C=CC1C2 (centres undefined)	–	–	85	–	–	·
C/C(=N\N=C(/N)c1nonc1N)c1ccc2c(c1)OCO2	–	–	101	–	–	·
N=C1C(c2nc3ccccc3[nH]2)=C(O)CN1c1ccc(CC(=O)O)cc1	–	–	–	-54	–	–
O=C(Nc1ccccc1)c1ccccc1O	–	–	–	–	–	–
SMILES	TbHK1 inh	HKDC1 inh	HSF-1 act	HSF1 inh	HSP90 refold inh	Hsp70 act
COC(=O)c1cc(S(=O)(=O)C(C)C)c(S(C)=O)s1 (centres undefined)	–	–	90	–	–	·
Cc1cc(OCC(=O)OCC(=O)N2CC(C)CC(C)C2)ccc1Cl (centres undefined)	·	–	·	·	·	·
CCOc1ccc(/C=N/N2C(=O)C(CC(=O)Nc3ccc(F)cc3F)SC2=NC)cc1OC (centres undefined)	–	–	59.5	–	–	–
COc1ccc(/C=C2\SC(=O)N(CCNC(=O)CN3C(=O)NC4(CCCC4)C3=O)C2=O)cc1	·	–	–	–	·	·
CCC(C)(C)NC(=O)C(c1ccc(C)cc1)N(Cc1cccs1)C(=O)c1ccc2c(c1)OCCO2 (centres undefined)	–	–	55.2	–	–	–
c1ccc(-c2nnc3nc(N4CCCCC4)nc(N4CCCCC4)n23)cc1	·	–	·	·	·	·
CC1CCN(CCNC(=O)c2ccc(NC(=O)C3CCCO3)cc2)CC1 (centres undefined)	–	–	–	–	–	–
Cc1[nH]c2ccccc2c1C(=O)CSC(=S)N1CCCCC1	–	–	54	–	–	–
COc1ccc2nc(SCc3ccccc3C)nc(C)c2c1	–	–	55	–	–	–
COc1cccc(C(C)NC(=O)c2ccncc2)c1 (centres undefined)	·	–	–	–	–	·
O=C(CN1CCN(CN2C(=O)NC3(CCCCCC3)C2=O)CC1)Nc1ccc(F)cc1	·	–	·	·	·	·
Cc1cc(C(=O)NCCC2=CCCCC2)c(C)o1	–	–	60.1	–	–	–
O=C(/C=C/c1c(F)cccc1Cl)Nc1ccncc1	–	–	69	–	–	–
Cn1c(N)c(C(=O)COC(=O)Cc2ccc(Cl)c(Cl)c2)c(=O)n(C)c1=O	·	–	·	·	·	·
C/C(Cl)=C/Cc1c(C)[nH]c2ccc(C)cc2c1=O	–	–	58	–	–	–
Cc1oc2c(c1C(=O)N1CCC(C)CC1)C(=O)c1ccccc1C2=O	–	–	–	–	–	–
O=C(NCC(c1ccco1)N1CCCC1)c1cc(S(=O)(=O)N2CCOCC2)ccc1Cl (centres undefined)	·	–	·	·	·	·
Cc1cc(/C=C2/C(=O)NN(c3ccccc3)C2=O)c(C)n1-c1cccc(O)c1	–	–	–	-63	–	–
Cc1cccc(OCc2nnc(SCC(=O)N(C(C)C)C(C)C)n2Cc2ccco2)c1C	–	–	60.1	–	–	–
O=C(NCc1ccccc1)C1CCCC1	·	·	–	-62	–	·
CCC(C)NC(=O)Cc1c(OC)ccc2cc(Br)ccc12 (centres undefined)	–	–	62	–	–	–
CSc1sc(C(=O)Nc2ccc(F)cc2F)c2c1C=CCC2	–	–	72	–	–	·
Cc1ccc(C(c2nnnn2C2CCCC2)N2CCc3ccccc32)cc1 (centres undefined)	–	–	59.5	–	–	–
Cc1ccc(C)n1NC(=O)c1ccccc1O	–	–	–	-85	–	–
Cc1ccc(N=c2c([N+](=O)[O-])nn(-c3ccc4c(c3)OCCO4)n2O)c(Cl)c1	–	·	–	-63	17	–
O=C(CS(=O)c1ccc(C(F)(F)F)cc1[N+](=O)[O-])Oc1ccc(Cl)cc1 (centres undefined)	–	–	73.0	–	–	–
Cc1ccc(-c2csc(NC(=O)c3cccc([N+](=O)[O-])c3)n2)cc1	–	–	63.8	–	–	–
Fc1ccc(-c2nn(-c3ccccc3)cc2CNCc2ccccc2)cc1	–	–	–	–	–	–
COCCNC(=O)c1cn(C)c2ccc(S(=O)(=O)N3CCCCC3)cc2c1=O	·	–	–	–	–	·
